From ChEMBL document CHEMBL2424598, “Identification and optimization of pteridinone Toll-like receptor 7 (TLR7) agonists for the oral treatment of viral hepatitis” (J Med Chem, 2013)

Columns and labels:
Homo sapiens = species on record: Homo sapiens; test: Selectivity ratio of MEC for TLR8-mediated TNFalpha production in human PBMC to MEC for TLR7-mediated IFNalpha production in human PBMC
Outline: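 Cryopreserved human PBMCs came from leukapheresis of a single healthy donor selected as a consistent responder. Cells were incubated with compound for 24 h over an eight-point concentration range, and cytokine release was measured. MEC is the lowest concentration giving cytokine levels at least 3-fold above untreated cultures, determined per cytokine.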

[1] = target: T1, Toll-like receptor 7 (Homo sapiens) (UniProt Q9NYK1); test: Agonist activity at TLR7-mediated IFNalpha production in human PBMC assessed as minimum concentration of compound necessary to generate >3 fold of cytokine levels relative to control
T1 sequence (whole entry): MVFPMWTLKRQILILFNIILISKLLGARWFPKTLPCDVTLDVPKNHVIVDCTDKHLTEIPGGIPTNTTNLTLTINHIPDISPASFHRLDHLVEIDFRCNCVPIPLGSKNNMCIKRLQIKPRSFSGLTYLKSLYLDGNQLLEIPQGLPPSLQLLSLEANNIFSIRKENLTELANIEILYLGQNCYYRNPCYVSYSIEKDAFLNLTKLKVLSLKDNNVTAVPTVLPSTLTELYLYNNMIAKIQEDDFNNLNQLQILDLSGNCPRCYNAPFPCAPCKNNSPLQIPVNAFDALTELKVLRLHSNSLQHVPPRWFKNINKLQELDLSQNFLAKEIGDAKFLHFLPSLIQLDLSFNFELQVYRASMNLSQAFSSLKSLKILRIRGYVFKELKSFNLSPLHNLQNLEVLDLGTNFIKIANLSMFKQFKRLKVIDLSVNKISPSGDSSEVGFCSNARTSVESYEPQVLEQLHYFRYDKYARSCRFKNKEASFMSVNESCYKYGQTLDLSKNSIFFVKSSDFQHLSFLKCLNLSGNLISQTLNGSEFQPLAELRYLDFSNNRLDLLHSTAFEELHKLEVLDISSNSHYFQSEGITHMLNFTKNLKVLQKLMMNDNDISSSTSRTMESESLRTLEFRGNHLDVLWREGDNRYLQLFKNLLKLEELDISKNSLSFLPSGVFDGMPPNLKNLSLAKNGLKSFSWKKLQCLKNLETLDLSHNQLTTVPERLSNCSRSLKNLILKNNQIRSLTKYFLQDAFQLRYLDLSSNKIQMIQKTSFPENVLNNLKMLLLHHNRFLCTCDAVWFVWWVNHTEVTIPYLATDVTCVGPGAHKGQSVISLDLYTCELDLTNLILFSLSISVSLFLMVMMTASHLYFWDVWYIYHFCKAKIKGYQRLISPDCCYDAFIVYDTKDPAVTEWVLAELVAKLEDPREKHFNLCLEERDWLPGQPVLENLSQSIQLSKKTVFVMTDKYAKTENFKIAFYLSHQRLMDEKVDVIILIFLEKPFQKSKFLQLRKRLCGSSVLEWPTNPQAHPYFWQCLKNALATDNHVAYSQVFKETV
Outline: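 Cryopreserved PBMCs from leukapheresis of a single healthy human donor, chosen as a consistent, robust responder to TLR7 agonist stimulation. Cells were incubated with compound for 24 h over an eight-point concentration range. Secreted IFN-α was measured to build dose-response curves. MEC was taken as the lowest concentration giving cytokine levels ≥3-fold over untreated control cultures.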

[2] = Lipophilicity, log D of the compound; assay type: physicochemical; conditions: octanol/water

Ratio (Homo sapiens) | MEC [1] | logD [2] | SMILES
10 | 1000 nM |  | CCCCOc1nc(N)c2c(n1)N(C)C(Cc1ccc(CN3CCCC3)cc1)C(=O)N2 (configuration not stated)
10 | 0.32 nM |  | COCCOc1cc2c(c(N)n1)NC(=O)CN2Cc1ccc(CN2CCCC2)cc1
100 | 10 nM |  | Nc1nc(OCC2CCOCC2)nc2c1NC(=O)CN2Cc1cccc(CN2CCCC2)c1
1000 | 10 nM |  | CCCCNc1nc(N)c2c(n1)N(Cc1cccc(CN3CCCC3)c1)CC(=O)N2
30 | 10 nM |  | CCC(CC)COc1nc(N)c2c(n1)N(Cc1cccc(CN3CCCC3)c1)CC(=O)N2
30 | 320 nM |  | CCCCCc1nc(N)c2c(n1)N(Cc1cccc(CN3CCCC3)c1)CC(=O)N2
33 | 3 nM |  | CCC[C@H](C)Oc1nc(N)c2c(n1)N(Cc1cccc(CN3CCCC3)c1)CC(=O)N2
0 | 10000 nM |  | CC(C)COc1nc(N)c2c(n1)N(Cc1cccc(CN3CCCC3)c1)CC(=O)N2
3 | 1000 nM |  | CCCCOc1nc(N)c2c(n1)N(Cc1cccc(CN3CCCC3)c1)C1(CC1)C(=O)N2
33 | 3 nM |  | CCCCOc1nc(N)c2[nH]c(=O)c(=O)n(Cc3cccc(CN4CCCC4)c3)c2n1
3 | 100 nM |  | COCCOc1nc(N)c2[nH]c(=O)c(=O)n(Cc3cccc(CN4CCCC4)c3)c2n1
3.3 | 30 nM |  | CCCCOc1nc(N)c2c(n1)N(Cc1cccc(CN3CCCCC3)c1)CC(=O)N2
30 | 100 nM |  | CCCCSc1nc(N)c2c(n1)N(Cc1cccc(CN3CCCC3)c1)CC(=O)N2
3 | 3 nM |  | CCCCOc1nc(N)c2c(n1)N(Cc1ccc3c(c1)CN(C(C)C)CC3)CC(=O)N2
10 | 300 nM |  | CCCCOc1cc2c(c(N)n1)NC(=O)CN2Cc1cccc(CN2CCCC2)c1
10 | 1000 nM |  | CCCN(C)C(=O)c1nc(N)c2[nH]c(=O)c(=O)n(Cc3cccc(CN4CCCC4)c3)c2n1
100 | 100 nM |  | CCCCOc1nc(N)c2c(n1)N(Cc1ccccc1CN1CCCC1)CC(=O)N2
 | > 10000 nM |  | CCCCOc1nc(N)c2c(n1)N(Cc1cccc(CN3CCCC3)c1)CCC(=O)N2
3.3 | 3 nM |  | CCCCOc1nc(N)c2c(n1)N(Cc1ccc(-c3ccc(CN4CCCC4)cc3)cc1)CC(=O)N2
10 | 3 nM |  | CCCCOc1nc(N)c2c(n1)N(Cc1ccc(-c3cccc(CN4CCCC4)c3)cc1)CC(=O)N2
30 | 3 nM |  | CCCCNc1nc(N)c2[nH]c(=O)c(=O)n(Cc3cccc(CN4CCCC4)c3)c2n1
10 | 30 nM |  | CCCCOc1cc2c(c(N)n1)NC(=O)CN2Cc1ccc(CN2CCCC2)cc1
10 | 1000 nM |  | CCCN(C)C(=O)c1nc(N)c2c(n1)N(Cc1cccc(CN3CCCC3)c1)CC(=O)N2

Ratio (Homo sapiens) | MEC [1] | logD [2] | SMILES
10 | 1000 nM |  | COCCNc1nc(N)c2c(n1)N(Cc1cccc(CN3CCCC3)c1)CC(=O)N2
10 | 1 nM |  | CCCCOc1nc(N)c2c(n1)N(Cc1ccc(CN3CCCC3)cc1)CC(=O)N2
3.3 | 3000 nM |  | Nc1nc(OCc2ccccc2)nc2c1NC(=O)CN2Cc1cccc(CN2CCCC2)c1
30 | 300 nM |  | CCCCOc1nc(N)c2c(n1)N(Cc1cccc(CN3CCCC3)c1)C(C)C(=O)N2 (configuration not stated)
30 | 320 nM |  | CCCCOc1nc(N)c2c(n1)N(C)C(Cc1cccc(CN3CCCC3)c1)C(=O)N2 (configuration not stated)
0.3 |  |  | CCCCOc1nc(N)c2c(n1)N(Cc1ccccc1)CC(=O)N2
10 | 3 nM |  | CCCCOc1nc(N)c2c(n1)N(Cc1ccc3c(c1)CCN(C(C)C)C3)CC(=O)N2
3 | 30 nM |  | CCCCOc1cc2c([nH]c(=O)c(=O)n2Cc2ccc(-c3cccc(CN4CCCC4)c3)cc2)c(N)n1
10 | 300 nM |  | CCCCOc1nc(N)c2c(n1)N1Cc3cccc(CN4CCCC4)c3CC1C(=O)N2 (configuration not stated)
3.3 | 3000 nM |  | Nc1nc(OCC2CCCCC2)nc2c1NC(=O)CN2Cc1cccc(CN2CCCC2)c1
30 | 10 nM |  | CCCCOc1nc(N)c2c(n1)N(Cc1ccc(CN3CCCC3)cc1)C(C)C(=O)N2 (configuration not stated)
10 | 30 nM |  | Nc1nc(OCCC2CC2)nc2c1NC(=O)CN2Cc1cccc(CN2CCCC2)c1
30 | 3 nM |  | CCCCOc1nc(N)c2c(n1)N(Cc1ccc(CCCN3CCCC3)nc1)CC(=O)N2
10 | 30 nM |  | CCCCOc1cc2c([nH]c(=O)c(=O)n2Cc2cccc(CN3CCCC3)c2)c(N)n1
 | 0.03 nM |  | CCCCOc1nc(N)c2[nH]c(=O)n(Cc3cccc(CN4CCCC4)c3)c2n1
3.3 | 300 nM |  | CCCCOc1nc(N)c2c(n1)N(Cc1cccc(CN3CCOCC3)c1)CC(=O)N2
3 | 10 nM |  | CCCCOc1cc2c([nH]c(=O)c(=O)n2Cc2ccc(-c3ccc(CN4CCCC4)cc3)cc2)c(N)n1
3 | 3 nM |  | CCCCOc1cc2c([nH]c(=O)c(=O)n2Cc2ccc(CN3CCCC3)cc2)c(N)n1
10 | 0.32 nM |  | CCCCOc1nc(N)c2[nH]c(=O)c(=O)n(Cc3ccc(CN4CCCC4)cc3)c2n1
 | > 10000 nM |  | CCCCOc1nc(N)c2c(n1)NC(Cc1cccc(CN3CCCC3)c1)C(=O)N2 (configuration not stated)
100 | 100 nM |  | CCCCCOc1nc(N)c2c(n1)N(Cc1cccc(CN3CCCC3)c1)CC(=O)N2
1000 | 10 nM | 1 | COCCOc1nc(N)c2c(n1)N(Cc1cccc(CN3CCCC3)c1)CC(=O)N2
